Measured values gathered from unrelated publications.
Each line is one published result; the experiments were not run side by side.
Target: Tyrosine-protein kinase Blk (BLK, Homo sapiens, UniProt P51451)

SMILES | test | setting | quantity | result
Nc1ncc(-c2nc(N3CCOCC3)nc(N3CCOCC3)n2)c(C(F)F)n1 | binding, competition with immobilised ligand | 10 µM | remaining binding | 70%
Cn1cncc1[C@](O)(COc1ccc(C#N)cc1-c1ccc(OC(F)(F)F)cc1)c1ccc(C#N)cc1 | cell-free assay, competition with immobilised ligand | 1 µM | remaining binding | 90%
CC(C)(C)c1cc(C=C(C#N)C#N)cc(Br)c1O | enzyme activity, inhibitor | 0.5 µM | remaining activity | 97.9%
Cn1cc(-c2cc(F)cc(N3CCn4c(cc5c4CCCC5)C3=O)c2CO)cc(Nc2ccc(N3CCN(C4COC4)CC3)cn2)c1=O | enzyme activity, inhibitor | 0.1 µM | inhibition | 14%
C#Cc1n[nH]c2c(-c3cn([C@@H](C)c4ccccc4)c(=O)[nH]c3=O)cc(F)cc12 | enzyme activity, inhibitor | 0.1 µM | inhibition | -5.4%
COc1cc(Nc2ncc(F)c(Nc3ccc4c(n3)NC(=O)C(C)(C)O4)n2)cc(OC)c1OC | binding, competition with immobilised ligand | 10 µM | inhibition | 100%
Cc1nn(C)cc1-c1nc2c(N3CCN(Cc4ccc(Cl)cc4)CC3)c(Cl)cnc2[nH]1 | binding, competition with immobilised ligand | 1 µM | remaining binding | 100%
O=c1[nH]c2ccccc2n1C1CCN(Cc2ccc(-c3[nH]c4cc5ncnc5cc4nc3-c3ccccc3)cc2)CC1 | cell-free assay | 0.5 µM | remaining signal | 106%
C#Cc1n[nH]c2c(-c3cn([C@@H](C)c4ccccn4)c(=O)[nH]c3=O)cc(F)cc12 | enzyme activity, inhibitor | 0.1 µM | inhibition | -5.3%
Cn1cc(-c2cccc(N3CCc4c(sc5c4CC(C)(C)C5)C3=O)c2CO)cc(Nc2ccncn2)c1=O | enzyme activity, inhibitor | 1 µM | inhibition | -3%
COc1ncccc1-c1cnn2ccc(N3CCN(C(=O)OC(C)C)CC3)nc12 | binding, competition with immobilised ligand | 1 µM | remaining binding | 100%
